Source: ChEMBL document CHEMBL1122969, “Spiro[4.5] and spiro[4.6] carboxylic acids: cyclic analogues of valproic acid. Synthesis and anticonvulsant evaluation” (J Med Chem, 1985)

How the values were obtained:
Mus musculus [1] = assay: Anticonvulsant activity against Maximal electroshock seizure at dose 300 mg/kg at 0.5 hr; toxic; type: ADME, organism-based; set-up: dose 300 mg/kg; conditions: in vivo
Outline: (§1)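 Phase I mouse screen. Compound was suspended in 30% polyethylene glycol 400 and given by intraperitoneal injection at 30, 100, 300 or 600 mg/kg. Testing was at 30 min and 4 h (maximal electroshock or subcutaneous pentylenetetrazol), with rotorod toxicity scored alongside. Scored as animals protected/tested; toxicity was flagged at the 0.5 h or 4 h check.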

Mus musculus [2] = assay: Anticonvulsant activity against Maximal electroshock seizure at dose 300 mg/kg at 4 hr; toxic; type: ADME, organism-based; set-up: dose 300 mg/kg; conditions: in vivo; outline: as §1
Mus musculus [3] = assay: Anticonvulsant activity against Maximal electroshock seizure at dose 600 mg/kg at 4 hr; type: functional; outline: as §1
Mus musculus [4] = assay: Anticonvulsant activity against Subcutaneous pentylenetetrazole test at dose 300 mg/kg at 0.5 hr; type: functional; outline: as §1
Mus musculus [5] = assay: Anticonvulsant activity against Subcutaneous pentylenetetrazole test at dose 300 mg/kg at 4 hr; type: functional; outline: as §1
Mus musculus [6] = assay: Anticonvulsant activity against Subcutaneous pentylenetetrazole test at dose 600 mg/kg at 0.5 hr; type: functional; outline: as §1
Mus musculus [7] = assay: Anticonvulsant activity against Subcutaneous pentylenetetrazole test at dose 600 mg/kg at 4 hr; type: functional; outline: as §1
Mus musculus [8] = assay: Anticonvulsant activity against neurologic toxicity test at dose 300 mg/kg at 0.5 hr; type: organism-based; set-up: dose 300 mg/kg; conditions: in vivo
Outline: (§2)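 Mice got the compound as a suspension in 30% polyethylene glycol 400 by ip injection (30, 100, 300, 600 mg/kg) 30 min or 4 h before the rotorod neurological toxicity test. The value is the number of animals showing toxicity over the number tested.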

Mus musculus [9] = assay: Anticonvulsant activity against neurologic toxicity test at dose 300 mg/kg at 4 hr; type: organism-based; set-up: dose 300 mg/kg; conditions: in vivo; outline: as §2
Mus musculus [10] = assay: Anticonvulsant activity against neurologic toxicity test at dose 600 mg/kg at 0.5 hr; type: organism-based; set-up: dose 600 mg/kg; conditions: in vivo; outline: as §2
Mus musculus [11] = assay: Anticonvulsant activity against neurologic toxicity test at dose 600 mg/kg at 4 hr; type: organism-based; set-up: dose 600 mg/kg; conditions: in vivo; outline: as §2
Mus musculus [12] = assay: Anticonvulsant activity against Maximal electroshock seizure at dose 600 mg/kg at 0.5 hr; type: functional; outline: as §1
Mus musculus [13] = assay: Phase V qualification against antipicrotoxin activity administered subcutaneously at 3.2 mg/kg; type: functional; conditions: sc, route subcutaneous
Mus musculus [14] = assay: Anticonvulsant activity against Bicucullin (3.75 mg/kg) induced clonic seizure at dose 360 mg/kg subcutaneously at pretreatment time of 15 min.; type: functional; conditions: route subcutaneous
Outline: (§3)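 CF1 mice (Sprague–Dawley) were given the compound sc in 30% polyethylene glycol 400, with vehicle-injected controls. After the stated pretreatment interval, at the time of peak effect, bicuculline 3.75 mg/kg was injected sc; this dose gives clonic and tonic seizures and death in all controls. Clonic seizure = at least one 5-s clonic spasm episode. Tonic seizure = hindlimb flexion then extension. Scored as mice protected/tested plus mean ± SD onset, minutes.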

Mus musculus [15] = assay: Anticonvulsant activity against Bicucullin (3.75 mg/kg) induced clonic seizure at dose 400 mg/kg subcutaneously at pretreatment time of 15 min.; type: functional; conditions: route subcutaneous; outline: as §3
Mus musculus [16] = assay: Anticonvulsant activity against Bicucullin (3.75 mg/kg) induced death at dose 400 mg/kg subcutaneously at pretreatment time of 15 min.; type: ADME, organism-based; set-up: dose 400 mg/kg, route subcutaneous; conditions: in vivo, sc
Mus musculus [17] = assay: Anticonvulsant activity against Bicucullin (3.75 mg/kg) induced tonic seizure at dose 360 mg/kg subcutaneously at pretreatment time of 15 min.; type: functional; conditions: route subcutaneous; outline: as §3
Mus musculus [18] = assay: Anticonvulsant activity against Bicucullin (3.75 mg/kg) induced tonic seizure at dose 400 mg/kg subcutaneously at pretreatment time of 15 min.; type: functional; conditions: route subcutaneous; outline: as §3
Mus musculus [19] = assay: Anticonvulsant activity against picrotoxin (4.0 mg/kg) induced clonic seizures at 400 mg/kg subcutaneous dose 15 min pretreatment; type: functional
Mus musculus [20] = species: Mus musculus; assay: animal or person; conditions: sc
Mus musculus [21] = assay: Anticonvulsant activity against Maximal electroshock seizure at dose 300 mg/kg at 0.5 hr; type: functional; outline: as §1
Mus musculus [22] = assay: Anticonvulsant activity against Maximal electroshock seizure at dose 300 mg/kg at 4 hr; type: functional; outline: as §1
Mus musculus [23] = assay: Phase II qualification against administered subcutaneously was reported.; type: functional; conditions: sc
Outline: (§4)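 Mice were used. scMet ED50 and rotorod TD50 came from groups of 6–12 mice dosed over a range until at least three points fell within 10–90% protection or minimal neurotoxicity. Both were read at the time of peak effect, 0.5 h. ED50, TD50 and 95% confidence intervals were obtained from a plot by the Litchfield–Wilcoxon method. PI = TD50/ED50.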

Mus musculus [24] = assay: Anticonvulsant activity against Bicucullin (3.75 mg/kg) induced clonic seizure at dose 300 mg/kg subcutaneously at pretreatment time of 30 min.; type: functional; conditions: route subcutaneous; outline: as §3
Mus musculus [25] = assay: Anticonvulsant activity against Bicucullin (3.75 mg/kg) induced death at dose 300 mg/kg subcutaneously at pretreatment time of 30 min.; type: ADME, organism-based; set-up: dose 300 mg/kg, route subcutaneous; conditions: in vivo, sc
Mus musculus [26] = assay: Anticonvulsant activity against Bicucullin (3.75 mg/kg) induced tonic seizure at dose 300 mg/kg subcutaneously at pretreatment time of 30 min.; type: functional; conditions: route subcutaneous; outline: as §3
[27] = Phase II qualification against neurotoxicity administered subcutaneously was reported.; type: toxicity, organism-based; conditions: mouse, in vivo, sc; outline: as §4
[28] = Protective index is the ratio of TD50 to that of ED50; type: ADME; conditions: read-out: Protective index; outline: as §4

Structure (SMILES)	No. protected/tested (Mus musculus [2])	No. protected/tested (Mus musculus [3])	No. protected/tested (Mus musculus [4])	No. protected/tested (Mus musculus [5])	No. protected/tested (Mus musculus [6])	No. protected/tested (Mus musculus [7])	No. toxicity/tested (Mus musculus [8])	No. toxicity/tested (Mus musculus [9])	No. toxicity/tested (Mus musculus [10])	No. toxicity/tested (Mus musculus [11])	No. protected/tested (Mus musculus [12])	No. protected/tested (Mus musculus [21])	other results
O=C(O)CC1CCC2(CCCCCC2)C1 (stereo not given)	0	0	1	0	1	1	3	0	4	0	1	–	No. protected/tested (Mus musculus [1]): 1
CCCC(CCC)C(=O)O [VALPROIC ACID]	–	–	–	–	–	–	–	–	–	–	–	–	ED50 (Mus musculus [13]): 387 mg/kg; Average onset (Mus musculus [14]): 9 min; Average onset (Mus musculus [15]): 15 min; Average onset (Mus musculus [16]): 18 min; Average onset (Mus musculus [17]): 11 min; Average onset (Mus musculus [18]): 17 min; Average onset (Mus musculus [19]): 16 min; ED50 (Mus musculus [20]): 149 mg/kg
O=C([O-])C1CCC2(CCCCCC2)C1.[Na+] (stereo not given)	–	0	0	0	1	0	0	0	4	2	0	0	No. protected/tested (Mus musculus [22]): 0
O=C(O)C1(C(=O)O)CCC2(CCCCCC2)C1	0	0	1	0	1	0	0	0	3	2	0	0	ED50 (Mus musculus [23]): 194 mg/kg; Average onset (Mus musculus [24]): 9 min; Average onset (Mus musculus [25]): 13 min; Average onset (Mus musculus [26]): 12 min; TD50 [27]: 275 mg/kg; selectivity ratio [28]: 1.4
